Assay results reported in ChEMBL document CHEMBL4043073, “Boronic Acid Modifications Enhance the Anti-Influenza A Virus Activities of Novel Quindoline Derivatives” (J Med Chem, 2017).
Activity calls are given as the source filed them. The rule behind the calls is not given here.

Legend:
NCI-H1299 = test: Cytotoxicity against human H1299 cells at 20 uM after 48 hrs by resazurin based fluorescence method; type: cell-based; settings: nci-h1299, 48 h
Outline: (§1)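 Confluent MDCK, A549 or H1299 cells exposed in triplicate to compound for 48 h at 37 °C (A549/H1299 at 20 μM). Resazurin added to 0.2 mg/mL final for 16 h. Fluorescence read at ex 544 / em 595 nm; viability as % of untreated.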

A549 = test: Cytotoxicity against human A549 cells at 20 uM after 48 hrs by resazurin based fluorescence method; type: cell-based; settings: a549, 48 h; outline: as §1
[1] = tested on: Influenza A virus (A/Puerto Rico/8/1934(H1N1)); test: Inhibition of Influenza A virus (A/Puerto Rico/8/34(H1N1)) neuraminidase using MUNANA as substrate preincubated for 30 mins followed by substrate addition measured after 30 mins by fluorescence assay relative to control
Outline: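 Inactivated PR8 virus supernatant mixed with compound (10 μM) in 33 mM MES […], 4 mM CaCl2 for 30 min at 37 °C. MUNANA (20 μM) was added for 30 min at 37 °C and the reaction stopped with glycine/ethanol pH 10.7. Fluorescence read at ex 360 / em 440 nm; zanamivir 10 μM as reference; n = 3.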

[2] = Drug uptake in human A549 cell nucleus at 20 uM after 4 hrs by DAPI staining based confocal microscopic analysis; type: ADME; settings: a549, 4 h
Outline: (§2)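 A549 cells incubated with 20 μM compound 4 h at 37 °C, then fixed and DAPI-stained. Compound intrinsic fluorescence located by confocal microscopy.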

Influenza A virus [3] = test: Antiviral activity against Influenza A virus (A/swine/Minnesota/02719/2009(H3N2)) infected in MDCK cells assessed as virus yeild reduction preincubated with virus at 37 degC for 1 hr followed by viral infection for 1 hr measured after 3 days by crystal violet staining based plaque assay; type: functional, cell-based
Outline: (§3)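 Plaque reduction: about 50–100 PFU/well of PR8, Cal09 or Minnesota preincubated with compound (0–10 μM) 1 h at 37 °C. Mixture then adsorbed to MDCK monolayers 1 h at 4 °C. Overlay was DMEM with 1.5% agarose, DEAE-dextran and 1 μg/mL TPCK-trypsin for 3 days at 37 °C. Glutaraldehyde fix, crystal violet stain, plaque count; IC50 derived; n = 4.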

Influenza A virus [4] = test: Antiviral activity against Influenza A virus (A/Puerto Rico/8/34(H1N1)) infected in A549 cells assessed as reduction in localization of viral NP protein in nucleus at 10 uM preincubated with virus at 37 degC for 1 hr followed by viral adsorption at 4 degC for 1 hr and subsequent infection in A549 cells measured at 2 to 4 hrs post infection by FITC-staining based immunofluorescence microscopic method; type: functional, cell-based; settings: A/Puerto Rico/8/1934(H1N1)
Outline: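 PR8 (MOI 1.0) pretreated with 10 μM compound 1 h at 37 °C, adsorbed 1 h at 4 °C, then A549 cells were kept in infecting medium with 10 μM compound. Fixed with 4% paraformaldehyde at 2 or 4 h p.i., permeabilised with Triton X-100 and blocked. Anti-NP plus FITC secondary, confocal imaging; nuclear NP intensity per unit area quantified (n = 30 images).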

Influenza A virus [5] = test: Antiviral activity against Influenza A virus (A/Puerto Rico/8/34(H1N1)) infected in MDCK cells assessed as reduction in virus titer at 10 uM preincubated with virus for 1 hr followed by viral infection measured after 24 hrs by crystal violet staining based plaque assay; type: functional, cell-based; settings: A/Puerto Rico/8/1934(H1N1)
Outline: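 PR8 (MOI 1.0) preincubated with compound (2.5–10 μM) 1 h at 37 °C, then used to infect MDCK cells. After adsorption, medium with the same compound concentration was added. At 24 h p.i. supernatant virus titer was measured by plaque assay; n = 3.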

[6] = Cytotoxicity against MDCK cells after 48 hrs by resazurin based fluorescence method; type: cell-based, Canis lupus familiaris; settings: dog; outline: as §1
Influenza A virus [7] = test: Antiviral activity against Influenza A virus (A/Puerto Rico/8/34(H1N1)) infected in MDCK cells assessed as reduction in viral HA titer by measuring reduction in chicken RBC […] after 24 hrs by hemagglutination test; type: functional, cell-based; settings: A/Puerto Rico/8/1934(H1N1)
Outline: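 MDCK cells infected at MOI 3.0 (single-cycle) with PR8, Cal09 or swine H3N2 Minnesota, then treated with compound for 24 h. Supernatant HA titers were read by 2-fold serial dilution with an equal volume of 1% chicken RBCs, 60 min at 4 °C. Expressed as percent of untreated-cell HA titer; IC50 derived; n = 4.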

Influenza A virus [8] = test: Antiviral activity against Influenza A virus (A/Puerto Rico/8/34(H1N1)) infected in MDCK cells assessed as virus yeild reduction preincubated with virus at 37 degreeC for 1 hr followed by viral infection for 1 hr measured after 3 days by crystal violet staining based plaque assay; type: functional, cell-based; settings: A/Puerto Rico/8/1934(H1N1); outline: as §3
[9] = tested on: Influenza A virus (A/California/04/2009(H1N1)); test: Antiviral activity against Influenza A virus (A/California/04/2009(H1N1)) infected in MDCK cells assessed as virus yeild reduction preincubated with virus at 37 degC for 1 hr followed by viral infection for 1 hr measured after 3 days by crystal violet staining based plaque assay; type: functional, cell-based; outline: as §3
Influenza A virus [10] = test: Antiviral activity against Influenza A virus (A/Puerto Rico/8/34(H1N1)) infected in Kunming mouse assessed as pulmonary viral titer reduction at 10 mg/kg/day, po qd for 4 days measured on day 4 post last dose by crystal violet staining based plaque assay; type: functional, organism-based; settings: A/Puerto Rico/8/1934(H1N1)
Outline: (§4)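 Female 4-week-old Kunming mice infected intranasally with PR8 (4 HAU/mouse). Oral gavage once daily began 2 h post-inoculation; placebo control. Mice euthanised on day 4; lungs homogenised in PBS and titrated by plaque assay on cell monolayers (agarose overlay, 3 days, crystal violet).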

Influenza A virus [11] = test: Antiviral activity against Influenza A virus (A/Puerto Rico/8/34(H1N1)) infected in Kunming mouse assessed as intact columnar epithelium in bronchiole without inflammatory cell infiltration at 10 mg/kg/day, po qd for 4 days by hematoxylin and eosin staining based assay; type: functional, organism-based; settings: A/Puerto Rico/8/1934(H1N1)
[12] = Drug uptake in human A549 cells at 20 uM after 4 hrs by DAPI staining based confocal microscopic analysis; type: ADME, cell-based; settings: a549, 4 h; outline: as §2
[13] = Drug uptake in human A549 cell cytoplasm at 20 uM after 4 hrs by DAPI staining based confocal microscopic analysis; type: ADME; settings: a549, 4 h; outline: as §2
[14] = Drug uptake in human A549 cell membranes at 20 uM after 4 hrs by DAPI staining based confocal microscopic analysis; type: ADME; settings: a549, 4 h; outline: as §2
[15] = Selectivity index, ratio of CC50 for MDCK cells to IC50 for Influenza A virus (A/Puerto Rico/8/34(H1N1)) infected in MDCK cells assessed as reduction in virus-induced cytopathic effect; type: toxicity, cell-based; settings: dog, read-out: Ratio CC50/IC50
Influenza A virus [16] = test: Antiviral activity against Influenza A virus (A/Puerto Rico/8/34(H1N1)) infected in Kunming mouse assessed as viral titer reduction in lungs at 20 mg/kg/day, po qd for 4 days measured on day 4 post last dose by crystal violet staining based plaque assay; type: functional, organism-based; settings: A/Puerto Rico/8/1934(H1N1); outline: as §4
Influenza A virus [17] = test: Antiviral activity against Influenza A virus (A/Puerto Rico/8/34(H1N1)) infected in Kunming mouse assessed as survival rate at 20 mg/kg/day, po qd for 7 days measured on day 14 post infection (reference value: 30%); type: functional; settings: A/Puerto Rico/8/1934(H1N1)
Influenza A virus [18] = test: Antiviral activity against Influenza A virus (A/Puerto Rico/8/34(H1N1)) infected in Kunming mouse assessed as intact columnar epithelium in bronchiole without inflammatory cell infiltration at 20 mg/kg/day, po qd for 4 days by hematoxylin and eosin staining based assay; type: functional, organism-based; settings: A/Puerto Rico/8/1934(H1N1)
[19] = Selectivity index, ratio of CC50 for MDCK cells to IC50 for Influenza A virus (A/Puerto Rico/8/34(H1N1)) infected in MDCK cells by plaque assay; type: toxicity, cell-based; settings: dog, read-out: Ratio CC50/IC50
Influenza A virus [20] = test: Antiviral activity against Influenza A virus (A/Puerto Rico/8/34(H1N1)) infected in MDCK cells assessed as reduction in virus-induced cytopathic effect after 48 hrs by crystal violet staining based assay; type: functional, cell-based; settings: A/Puerto Rico/8/1934(H1N1)
Outline: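 MDCK cells infected with PR8 at MOI 0.1; compounds added in triplicate after inoculum removal. After 48 h cells were fixed with 4% formaldehyde and stained with 0.1% crystal violet. Dye was methanol-solubilised and read at 570 nm; IC50 was the concentration halving CPE.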

For `Nc1cccc(Nc2c3ccccc3nc3c2[nH]c2ccccc23)c1`, which Activity (NCI-H1299) is on record?
The Activity was “Non-Toxic”.

What about the Activity (A549) of the same compound?
The Activity was “Non-Toxic”.

For `O=C(Nc1cccc(Nc2c3ccccc3nc3c2[nH]c2ccccc23)c1)c1cccc(B(O)O)c1`, which Activity (NCI-H1299) is on record?
Its Activity is “Non-Toxic”.

What about the Activity (A549) of the same compound?
Its Activity is “Non-Toxic”.

With `O=C(Nc1cccc(Nc2c3ccccc3nc3c2[nH]c2ccccc23)c1)c1ccc(B(O)O)cc1` as the compound, how does the Activity (NCI-H1299) read?
The Activity was “Non-Toxic”.

What about the Activity (A549) of the same compound?
Its Activity is “Non-Toxic”.

Which inhibition [1] does the source give for `CC(=O)N[C@H]1[C@H]([C@H](O)[C@H](O)CO)OC(C(=O)O)=C[C@@H]1NC(=N)N` here?
The inhibition was > 85%.

With `O=C(Nc1ccc(Nc2c3ccccc3nc3c2[nH]c2ccccc23)cc1)c1ccc(B(O)O)cc1` as the compound, how does the Activity (NCI-H1299) read?
Its Activity is “Non-Toxic”.

And the Activity (A549)?
Its Activity is “Non-Toxic”.

Which Activity (NCI-H1299) does the source give for `Nc1ccc(Nc2c3ccccc3nc3c2[nH]c2ccccc23)cc1` here?
Its Activity is “Non-Toxic”.

And the Activity (A549)?
The Activity was “Non-Toxic”.

Which Activity (NCI-H1299) does the source give for `O=C(Nc1ccccc1Nc1c2ccccc2nc2c1[nH]c1ccccc12)c1ccc(B(O)O)cc1` here?
The Activity was “Non-Toxic”.

What about the Drug uptake [2] of the same compound?
The Drug uptake was “Not Active”.

And the Activity (Influenza A virus [3])?
Its Activity is “Active”.

And the Activity (A549)?
Its Activity is “Non-Toxic”.

What about the Activity (Influenza A virus [4]) of the same compound?
Its Activity is “Active”.

What about the Activity (Influenza A virus [5]) of the same compound?
The Activity was “Active”.

What about the CC50 at 48 h [6] of the same compound?
The CC50 at 48 h was 78.6 µM.

What about the Activity (Influenza A virus [7]) of the same compound?
The Activity was “Active”.

What about the Activity (Influenza A virus [8]) of the same compound?
The Activity was “Active”.

And the Activity [9]?
The Activity was “Active”.

What about the inhibition [1] of the same compound?
The inhibition was 56%.

And the Activity (Influenza A virus [10])?
Its Activity is “Active”.

What about the Activity (Influenza A virus [11]) of the same compound?
Its Activity is “Active”.

And the Drug uptake [12]?
Its Drug uptake is “Active”.

And the Drug uptake [13]?
The Drug uptake was “Active”.

What about the Drug uptake [14] of the same compound?
The Drug uptake was “Active”.

Which results are given for `CCOC(=O)C1=C[C@@H](OC(CC)CC)[C@H](NC(C)=O)[C@@H](N)C1` [OSELTAMIVIR]?
selectivity ratio [15]: 36.2; Activity (Influenza A virus [5]): Active; Activity (Influenza A virus [7]): Active; Activity (Influenza A virus [16]): Active; survival at 20 mg/kg/day (Influenza A virus [17]): 80%; Activity (Influenza A virus [18]): Active

With `O=C(Nc1ccc(Nc2c3ccccc3nc3c2[nH]c2ccccc23)cc1)c1cccc(B(O)O)c1` as the compound, how does the Activity (NCI-H1299) read?
The Activity was “Non-Toxic”.

And the Activity (A549)?
Its Activity is “Non-Toxic”.

For `Nc1ccccc1Nc1c2ccccc2nc2c1[nH]c1ccccc12`, which Activity (NCI-H1299) is on record?
The Activity was “Non-Toxic”.

And the selectivity ratio [15]?
Its selectivity ratio is 0.8.

What about the Drug uptake [2] of the same compound?
Its Drug uptake is “Active”.

What about the Activity (Influenza A virus [3]) of the same compound?
The Activity was “Active”.

And the Activity (A549)?
Its Activity is “Non-Toxic”.

And the Activity (Influenza A virus [4])?
The Activity was “Active”.

And the IC50 (Influenza A virus [5])?
Its IC50 is 25.5 µM.

And the CC50 at 48 h [6]?
Its CC50 at 48 h is 37.9 µM.

What about the Activity (Influenza A virus [7]) of the same compound?
The Activity was “Active”.

What about the Activity (Influenza A virus [8]) of the same compound?
Its Activity is “Active”.

What about the Activity [9] of the same compound?
Its Activity is “Active”.

What about the inhibition [1] of the same compound?
Its inhibition is “inactive”.

And the Activity (Influenza A virus [10])?
The Activity was “inactive”.

What about the Activity (Influenza A virus [11]) of the same compound?
Its Activity is “Active”.

What about the Drug uptake [12] of the same compound?
Its Drug uptake is “Active”.

What about the selectivity ratio [19] of the same compound?
The selectivity ratio was 1.5.

And the IC50 (Influenza A virus [20])?
The IC50 was 47.4 µM.
